Only a selection was taken, and hits are over-represented in it overall.
T cruzi HTS: blocks T. cruzi growth inside host cells | intracellular Trypanosoma cruzi in host cells, plate reader | activity score (inhibition), % at 5.01 µM | 4.9% of 22,000 active | AID 651903; in the data active = activity score above about 55%;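 note: parasites and compound incubated about four days before reading; 0% = median of neutral control wells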
A1 apoptosis 2: A1 inhibition read as caspase activation; MEF A1-2A-BIM cells, caspase-Glo luminescence, 3 h; percent of clofoctol response, DMSO zero; caspase activation, % (concentration not given with the values); 24,000 tested, under 10 active; AID 2465; in the data active = caspase activation above about 5.9%
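System: mouse embryonic fibroblasts co-expressing A1 and BIM (A1-2A-BIM), primed for A1 dependence; amount: 2500 cells/well; doses: 50 nL pinned compound; schedule: cells settled overnight, compound exposure 3 h at 37 °C, 5% CO2; detection: Caspase-Glo 3/7 luminescence, 1 h at room temperature; read-out: Caspase-3/7 activation, seen as rise in luminescence signal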
INS-1E rescue: INS-1E beta cell protection from cytokine death. protection from cytokine-induced ATP loss, % at 10 µM. 0.1% of 20,000 active. INS-1E cytokine-induced death, ATP luminescence, 48 h; normalised: neutral wells 0, positive control 100;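 active = mean replicate protection from cytokine-induced ATP loss at least 50% and at least 75% of replicates each reaching 50%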
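assay system = INS-1E rat insulinoma cells | amount = 8000 cells per well | medium = phenol-red-free RPMI with 5% fetal bovine serum | doses = one compound concentration, pin transfer | timing = 48 h cytokine plus compound treatment, 10 min reagent incubation | also added = IL-1β, TNF-α and IFN-γ cytokine mix | signal = CellTiter-Glo luminescence measuring cellular ATP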
* marks the source's active call; other numbers are inactive results; ? = inconclusive; nt = no result given.

SMILES | T cruzi HTS | A1 apoptosis 2 | INS-1E rescue
O=C(N/N=C/c1cccc2ccccc12)c1ccccn1 | -16 | -6 | 4
CC(C)NC(=O)Nc1ccc2c(c1)C(=O)N([C@@H](C)CO)C[C@H](C)[C@H](CN(C)C(=O)NC1CCCCC1)O2 | -7 | nt | 6
O=C(N/N=C/c1cc(Cl)cc(Cl)c1O)c1ccccn1 | 71* | -3 | -63
C[C@@H]1CN([C@@H](C)CO)C(=O)Cc2cc(NS(=O)(=O)c3ccc(F)cc3)ccc2O[C@H]1CN(C)Cc1ccc(C(=O)Nc2ccccc2N)cc1 | nt | 0 | nt
C[C@H](CO)N1C[C@H](C)[C@@H](CN(C)Cc2ccc(C(F)(F)F)cc2)Oc2c(NC(=O)c3ccncc3)cccc2C1=O | 83* | 0 | -15
COCCOC(=O)N1C(=O)[C@@]2(c3ccccc31)[C@H](C(N)=O)[C@H]1C(=O)O[C@H](c3ccccc3)[C@H](c3ccccc3)N1[C@@H]2c1ccc(OCCO)cc1 | nt | -1 | nt
CC(C)NC(=O)N(C)C[C@H]1OCCCC[C@H](C)Oc2ccc(NC(=O)c3ccncc3)cc2C(=O)N([C@H](C)CO)C[C@@H]1C | nt | 0 | nt
COc1ccc(NC(=O)N(C)C[C@H]2Oc3ccc(NC(=O)CCC(F)(F)F)cc3CC(=O)N([C@@H](C)CO)C[C@H]2C)cc1 | -36 | nt | 6
Cc1ccc(S(=O)(=O)Nc2ccc3c(c2)CC(=O)N([C@@H](C)CO)C[C@H](C)[C@@H](CN(C)Cc2ccc(C(=O)Nc4ccccc4N)cc2)O3)cc1 | 50 | 0 | 8
C[C@@H]1CN([C@@H](C)CO)C(=O)Cc2cc(NS(=O)(=O)c3ccc(Cl)cc3)ccc2O[C@@H]1CN(C)Cc1ccc(C(=O)Nc2ccccc2N)cc1 | nt | 1 | nt
C[C@H]1CN([C@@H](C)CO)C(=O)c2cc(NC(=O)Nc3ccc(C(F)(F)F)cc3)ccc2O[C@@H]1CN(C)Cc1ccc(C(F)(F)F)cc1 | 72* | ? | nt
C[C@H](CO)N1C[C@H](C)[C@H](CN(C)Cc2ccc(C(F)(F)F)cc2)Oc2ccc(NS(=O)(=O)c3ccc(F)cc3)cc2C1=O | -7 | 1 | -5
C[C@H](CO)N1C[C@H](C)[C@H](CN(C)Cc2ccccc2)Oc2ccc(NC(=O)Nc3ccc(C(F)(F)F)cc3)cc2CC1=O | 66* | nt | -5
C[C@@H]1CN([C@@H](C)CO)C(=O)c2cccc(NC(=O)c3nc4ccccc4s3)c2O[C@H]1CN(C)Cc1ccc(C(F)(F)F)cc1 | 64* | 2 | -55
C[C@@H]1CCCCO[C@@H](CN(C)C(=O)Nc2ccc(C(F)(F)F)cc2)[C@@H](C)CN([C@H](C)CO)C(=O)c2cc(NS(=O)(=O)c3ccc(F)cc3)ccc2O1 | 71* | 0 | -13
C#CCOc1ccc(/C=N/NC(=O)c2ccccc2O)cc1 | -20 | -10 | -30
Cc1ccc(S(=O)(=O)Nc2ccc3c(c2)CC(=O)N([C@H](C)CO)C[C@H](C)[C@@H](CN(C)Cc2ccc(-c4ccccc4)cc2)O3)cc1 | nt | -1 | nt
C[C@@H]1CN([C@H](C)CO)C(=O)Cc2cc(NC(=O)Cc3cn(C)c4ccccc34)ccc2O[C@H]1CN(C)CC1CCCCC1 | 60* | 0 | -1
COc1ccc(O)c(/C=N/NC(=O)CCCCCCC(=O)Nc2ccccc2O)c1 | 8 | -1 | -9
C[C@@H]1CN([C@@H](C)CO)C(=O)Cc2cc(NC(=O)Nc3ccccc3)ccc2O[C@@H]1CN(C)Cc1ccc(C(=O)Nc2ccccc2N)cc1 | ? | nt | -14
C[C@H]1CN([C@@H](C)CO)C(=O)Cc2cc(NC(=O)Cc3ccccc3)ccc2O[C@@H]1CN(C)Cc1ccc(-c2ccccc2)cc1 | 64* | nt | -19
C[C@@H]1CCCCO[C@H](CN(C)Cc2ccc(C(F)(F)F)cc2)[C@@H](C)CN([C@H](C)CO)C(=O)c2cc(NC(=O)Nc3ccc(C(F)(F)F)cc3)ccc2O1 | 71* | 1 | -38
O=C(N/N=C/C1=CCCCC1)c1ccccc1O | 0 | -2 | -4
Cc1noc(C)c1NC(=O)Nc1ccc2c(c1)C(=O)N([C@@H](C)CO)C[C@H](C)[C@@H](CN(C)S(=O)(=O)c1c(C)noc1C)OCCCC[C@@H](C)O2 | nt | -1 | nt
C[C@@H]1CN([C@@H](C)CO)C(=O)Cc2cc(NC(=O)Nc3ccc(C(F)(F)F)cc3)ccc2O[C@@H]1CN(C)Cc1ccc2c(c1)OCO2 | 58* | nt | -35
SMILES | T cruzi HTS | A1 apoptosis 2 | INS-1E rescue
C[C@H](CO)N1C[C@H](C)[C@H](CN(C)C(=O)Nc2cccc3ccccc23)Oc2ncc(-c3cccc(F)c3)cc2C1=O | 32 | 0 | nt
C[C@@H]1CN([C@@H](C)CO)C(=O)c2cccc(NC(=O)Nc3ccccc3)c2O[C@H]1CN(C)S(=O)(=O)c1ccc(Cl)cc1 | -5 | nt | 37
C[C@@H]1CCCCO[C@@H](CN(C)Cc2ccccc2)[C@@H](C)CN([C@@H](C)CO)C(=O)c2cc(NC(=O)C3CCCCC3)ccc2O1 | nt | 0 | nt
O=C(CCCCC(=O)N/N=C/c1ccc(Br)o1)NO | nt | -1 | nt
C#Cc1ccc(OC)c(OC)c1 | nt | 1 | nt
Cc1noc(C)c1NC(=O)N(C)C[C@@H]1Oc2c(NC(=O)CCCCCC(=O)Nc3ccccc3N)cccc2C(=O)N([C@@H](C)CO)C[C@H]1C | -15 | -1 | -2
C[C@@H]1CN([C@@H](C)CO)C(=O)c2cc(NC(=O)Nc3ccc(C(F)(F)F)cc3)ccc2O[C@@H]1CN(C)Cc1ccc(C(F)(F)F)cc1 | 52 | 0 | -62
C[C@@H]1CN([C@H](C)CO)C(=O)c2cc(NC(=O)Cc3cn(C)c4ccccc34)ccc2O[C@@H]1CN(C)Cc1ccccc1 | 17 | nt | 3
Cc1ccsc1/C=N\NC(=O)CCCCC(=O)NO | 9 | nt | 59*
C[C@H]1CN([C@@H](C)CO)C(=O)CCCn2nncc2CO[C@H]1CN(C)CC1CC1 | -2 | 2 | nt
C[C@H](CO)N1C[C@H](C)[C@@H](CN(C)Cc2ccc(Oc3ccccc3)cc2)Oc2c(NC(=O)c3cnccn3)cccc2C1=O | ? | nt | -42
C[C@H]1CN([C@@H](C)CO)C(=O)c2cc(NC(=O)Nc3ccc(F)cc3)ccc2O[C@H]1CN(C)Cc1ccc(-c2ccccc2)cc1 | 65* | nt | -41
Cc1noc(C)c1S(=O)(=O)Nc1ccc2c(c1)C(=O)N([C@H](C)CO)C[C@@H](C)[C@@H](CN(C)C(=O)c1ccccc1)OCCCC[C@H](C)O2 | nt | 0 | nt
Cc1noc(C)c1S(=O)(=O)N(C)C[C@@H]1Oc2ccc(NC(=O)NC3CCCCC3)cc2CC(=O)N([C@@H](C)CO)C[C@H]1C | nt | 0 | nt
C[C@@H]1CN([C@@H](C)CO)C(=O)c2cccc(NC(=O)C3CCCCC3)c2O[C@@H]1CN(C)S(=O)(=O)c1ccccc1 | 57* | nt | -2
Cc1noc(C)c1NC(=O)Nc1ccc2c(c1)CC(=O)N([C@H](C)CO)C[C@H](C)[C@@H](CN(C)S(=O)(=O)c1ccc(F)cc1)O2 | nt | -1 | nt

From PubChem
